Experimental findings from ChEMBL document CHEMBL1156862, “Synthesis of C-glycoside analogues of beta-galactosamine-(1-->4)-3-O-methyl-D-chiro-inositol and assay as activator of protein phosphatases PDHP and PP2Calpha” (Bioorg Med Chem, 2010) are described below.

Active and inactive are the calls of the source. The calls are words filed in the database; no cut-off is given here.

Experiment [1] has as its target T1, Protein phosphatase 1A (Mus musculus) (UniProt P49443).
T1 sequence (whole entry): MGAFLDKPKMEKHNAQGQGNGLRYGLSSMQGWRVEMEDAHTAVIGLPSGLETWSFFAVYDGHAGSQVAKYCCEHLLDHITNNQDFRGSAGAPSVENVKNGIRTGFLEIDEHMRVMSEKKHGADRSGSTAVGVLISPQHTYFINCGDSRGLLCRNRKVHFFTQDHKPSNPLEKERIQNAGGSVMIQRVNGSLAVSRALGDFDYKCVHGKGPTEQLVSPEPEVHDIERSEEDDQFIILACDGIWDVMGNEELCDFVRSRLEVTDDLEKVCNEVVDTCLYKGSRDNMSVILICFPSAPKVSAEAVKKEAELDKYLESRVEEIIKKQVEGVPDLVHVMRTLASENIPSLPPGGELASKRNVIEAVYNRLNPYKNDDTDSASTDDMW
The experiment is described as follows: Activation of mouse recombinant GST-tagged PP2Calpha assessed as phosphate release using octapeptide-phosphate substrate RRRRPp-TPA. The essentials:
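Mouse wild-type GST-PP2Cα fusion (2 µg) at rt in 0.1 M Tris-HCl pH 8.0, 2 mM DTT, with varied MnCl₂ or compound. Phosphopeptide RRRRPpTPA at 5 µM final, 15 min. Stopped with malachite green, 15 min color, A650. No-enzyme blanks subtracted; triplicates, mean ± SD versus concentration.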

The nature of experiment [2]: Activation of PDHP in presence of 5 mM Mn2+. The essentials:
(§1)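 Triplicate wells. PDHP and PDH incubated 37 °C 30 min. NaF stop, then pyruvate-ADP and NAD/cocarboxylase/CoA mix, 2 min rt. Activity read as absorbance change at 340 nm; data pooled from two experiments with separately synthesized samples.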

Experiment [3] is described as follows: Activation of PDHP in absence of 5 mM Mn2+. Put shortly: as §1
The target of experiment [4] is T1, Protein phosphatase 1A (Mus musculus). The experiment is described as follows: Activation of mouse recombinant GST-tagged PP2Calpha assessed as phosphate release using para-Nitrophenyl phosphate substrate. The essentials: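 Mouse wild-type GST-PP2Cα fusion (1 µg) at rt in 0.1 M Tris-HCl pH 8.0, 2 mM DTT, with varied MnCl₂ or compound. Substrate 5 mM p-nitrophenyl phosphate, 30 min. Stopped with 0.5% SDS, A410. Triplicates, mean ± SD versus concentration.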

As to `CO[C@@H]1[C@@H](O)[C@@H](O)[C@H](O)[C@H](O)[C@H]1C[C@@H]1O[C@H](CO)[C@H](O)[C@H](O)[C@H]1N`, the outcome in experiment [1], in experiment [3] and in experiment [4] was inactive. In addition, in experiment [2], the result was Active.
For the molecule `CO[C@@H]1[C@@H](O)[C@@H](O)[C@H](O)[C@H](O)[C@H]1C[C@@H]1O[C@H](CO)[C@H](O)[C@H](O)[C@H]1O`, the outcome in experiment [1], in experiment [2], in experiment [3] and in experiment [4] was inactive.
As for `CO[C@@H]1[C@@H](O)[C@@H](O)[C@H](O)[C@H](O)[C@H]1O[C@@H]1O[C@H](CO)[C@H](O)[C@H](O)[C@H]1N`, the outcome in experiment [1] and in experiment [2] was Active. Moreover, the result in experiment [3] and in experiment [4] was inactive.
